The values that follow come from ChEMBL document CHEMBL1124024, “Crystal structures and pharmacologic activities of 1,4-dihydropyridine calcium channel antagonists of the isobutyl methyl 2,6-dimethyl-4-(substituted phenyl)-1,4-dihydropyridine-3,5-dicarboxylate (nisoldipine) series” (J Med Chem, 1988).

The species entered for assay [1] is Cavia porcellus. The experiment in a line: Inhibition of tonic (slow) component of K+ depolarization response in guinea pig ileal longitudinal smooth muscle. Particulars: Muscle tissue. It is filed as functional. The procedure, abridged: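 Longitudinal strips of terminal ileum from male guinea pigs (300-500 g) held in aerated physiologic saline under 500 mg resting tension, with isotonic recording. A control maximal response to 80 mM KCl depolarizing saline was taken, followed by washout and 30-min re-equilibration. Antagonist was then equilibrated for 30 min and the K+ response measured again. One concentration per tissue; contraction read in mm from baseline.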

Assay [2] deals with Voltage-gated L-type calcium channel (Cavia porcellus). The experiment in a line: Inhibition of [3H]nitrendipine binding to guinea pig ileal longitudinal smooth muscle.

Turning to `CO/C(O)=C1\C(C)=NC(C)=C(C(=O)OCC(C)C)C1c1ccc(Cl)cc1` (configuration not stated), the IC50 in assay [1] was found to be 27 nM; in assay [2], 2.8 nM. The corresponding values for `CO/C(O)=C1\C(C)=NC(C)=C(C(=O)OCC(C)C)C1c1ccc(F)cc1` (configuration not stated) are 6.8 nM and 1.5 nM. `CO/C(O)=C1\C(C)=NC(C)=C(C(=O)OCC(C)C)C1c1cccc([N+](=O)[O-])c1` (configuration not stated): the IC50 came out at 0.59 nM in assay [1] and 0.0081 nM in assay [2]. In the same order, the values of `CO/C(O)=C1\C(C)=NC(C)=C(C(=O)OCC(C)C)C1c1ccccc1` (configuration not stated) are 3.3 nM and 0.25 nM. Consider `CO/C(O)=C1\C(C)=NC(C)=C(C(=O)OCC(C)C)C1c1cccc(OC)c1` (configuration not stated), for which the figures for the IC50 in assay [1] and in assay [2] were 7.1 nM and 2.3 nM, respectively.

Take `CO/C(O)=C1\C(C)=NC(C)=C(C(=O)OCC(C)C)C1c1ccccc1C(F)(F)F` (configuration not stated): the IC50 was determined as 2.1 nM in assay [1] and 0.027 nM in assay [2]. For `CO/C(O)=C1\C(C)=NC(C)=C(C(=O)OCC(C)C)C1c1cccc(C(F)(F)F)c1` (configuration not stated), the IC50 in assay [1] stood at 15 nM; in assay [2] it was 0.14 nM.

With `CO/C(O)=C1\C(C)=NC(C)=C(C(=O)OCC(C)C)C1c1cccc(C#N)c1` (configuration not stated), the IC50 in assay [1] was 0.27 nM; in assay [2] it was 0.013 nM. Turning to `CO/C(O)=C1\C(C)=NC(C)=C(C(=O)OCC(C)C)C1c1ccccc1[N+](=O)[O-]` (configuration not stated), in assay [1], half-maximal inhibition (IC50) was put at 0.22 nM.

By IC50 is commonly meant the concentration that gives 50% inhibition.
